According to ChEMBL document CHEMBL1148321, “New series of morpholine and 1,4-oxazepane derivatives as dopamine D4 receptor ligands: synthesis and 3D-QSAR model” (J Med Chem, 2004):
Active and inactive are the calls of the source. The calls are words filed in the database; no cut-off is given here.

Columns and labels:
[1] = target: T1, D(4) dopamine receptor (Homo sapiens, UniProt P21917); assay: In vitro ability of compound to inhibit binding of [3H]spiperone to human Dopamine receptor D4
T1 sequence (P21917 whole entry): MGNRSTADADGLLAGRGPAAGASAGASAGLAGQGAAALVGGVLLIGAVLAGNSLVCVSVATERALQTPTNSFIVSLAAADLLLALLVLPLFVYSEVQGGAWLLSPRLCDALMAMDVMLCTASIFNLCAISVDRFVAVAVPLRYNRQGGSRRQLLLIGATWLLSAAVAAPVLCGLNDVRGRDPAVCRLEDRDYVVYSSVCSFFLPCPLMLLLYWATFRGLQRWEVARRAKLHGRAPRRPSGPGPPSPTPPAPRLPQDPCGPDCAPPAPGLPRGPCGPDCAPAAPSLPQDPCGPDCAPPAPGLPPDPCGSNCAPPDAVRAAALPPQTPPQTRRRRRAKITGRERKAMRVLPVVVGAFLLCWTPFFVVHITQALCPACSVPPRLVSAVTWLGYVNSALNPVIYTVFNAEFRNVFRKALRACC

[2] = target: D(2) dopamine receptor (Homo sapiens) (UniProt P14416); assay: Compound was tested for its affinity towards human Dopamine receptor D2 at 10 uM; No affinity was observed
D(2) dopamine receptor (Homo sapiens), sequence (P14416 whole entry): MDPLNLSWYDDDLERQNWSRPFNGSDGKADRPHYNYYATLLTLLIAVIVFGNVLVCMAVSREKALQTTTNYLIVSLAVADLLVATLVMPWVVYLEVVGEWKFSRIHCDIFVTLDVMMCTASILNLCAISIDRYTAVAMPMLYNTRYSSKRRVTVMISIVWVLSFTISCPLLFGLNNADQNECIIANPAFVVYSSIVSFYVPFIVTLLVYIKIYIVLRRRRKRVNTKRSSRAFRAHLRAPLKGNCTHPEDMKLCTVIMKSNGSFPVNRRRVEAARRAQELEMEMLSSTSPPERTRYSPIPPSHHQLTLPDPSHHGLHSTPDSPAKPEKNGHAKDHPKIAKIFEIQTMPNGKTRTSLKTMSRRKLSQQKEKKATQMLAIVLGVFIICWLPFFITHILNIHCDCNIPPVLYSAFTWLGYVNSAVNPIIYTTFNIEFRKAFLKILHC

[3] = target: T1, D(4) dopamine receptor; assay: In vitro ability to inhibit binding of [3H]spiperone to human recombinant Dopamine receptor D4.2 expressed on CHO cells; type: cell-based
In short: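 Frozen membranes from CHO cells transfected with human D4.2, stored at -80 C, were thawed and diluted in 50 mM Tris-HCl pH 7.4 with 120 mM NaCl, 5 mM KCl, 5 mM MgCl2 and 1 mM EDTA. They were incubated with [3H]spiperone (0.5 nM final) for 60 min at 25 C, with haloperidol defining nonspecific binding. Samples were filtered on PEI-presoaked GF/C filters, washed with cold Tris/NaCl, and counted by scintillation.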

Compound	Ki [1] [µM]	Activity [2]	Ki [3] [µM]
CCOc1ccc(Cl)cc1OCC1CN(Cc2ccc(Cl)cc2)CCO1 (stereo unspecified)	0.0029	inactive	–
COc1ccccc1OCC1CN(Cc2ccccc2)CCO1 (stereo unspecified)	–	inactive	0.85
COc1ccc(F)cc1OCC1CN(Cc2ccc(Cl)cc2)CCO1 (stereo unspecified)	0.03	inactive	–
CC(=O)c1ccc(Cl)cc1OCC1CN(Cc2ccc(Cl)cc2)CCCO1 (stereo unspecified)	0.0055	inactive	–
CCOc1cc(C#N)ccc1OCC1CN(Cc2ccc(Cl)cc2)CCO1 (stereo unspecified)	0.04	inactive	–
COc1ccccc1OCC1CN(Cc2ccc(C(F)(F)F)cc2)CCO1 (stereo unspecified)	0.061	inactive	–
COc1ccccc1CCC1CN(Cc2ccc(Cl)cc2)CCO1 (stereo unspecified)	0.029	inactive	–
COc1ccc(C(F)(F)F)cc1OCC1CN(Cc2ccc(Cl)cc2)CCO1 (stereo unspecified)	0.25	inactive	–
Cc1ncccc1OCC1CN(Cc2ccc(Cl)cc2)CCCO1 (stereo unspecified)	0.083	inactive	–
Clc1ccc(CN2CCOC(COc3ccc(Cl)c4cccnc34)C2)cc1 (stereo unspecified)	0.04	inactive	–
CCOc1ccccc1OCC1CN(Cc2ccc(Cl)cc2Cl)CCO1 (stereo unspecified)	0.29	inactive	–
CC(C)Oc1ccccc1OCC1CN(Cc2ccc(Cl)cc2)CCO1 (stereo unspecified)	0.046	inactive	–
CCOc1ccccc1OCC1CN(Cc2ccc(Cl)cc2)CCCO1 (stereo unspecified)	0.0049	inactive	–
COc1cc(Cl)ccc1OC[C@H]1CN(Cc2ccc(Cl)cc2)CCO1	1.6	inactive	–
COCCOc1ccccc1OCC1CN(Cc2ccc(Cl)cc2)CCO1 (stereo unspecified)	0.052	inactive	–
COc1ccccc1SCC1CN(Cc2ccc(Cl)cc2)CCO1 (stereo unspecified)	0.061	inactive	–
COc1cccc(OCC2CN(Cc3ccc(Cl)cc3)CCO2)c1OC (stereo unspecified)	1	inactive	–
COc1ccc([N+](=O)[O-])cc1OCC1CN(Cc2ccc(Cl)cc2)CCO1 (stereo unspecified)	0.023	inactive	–
COc1cc(Cl)ccc1OCC1CN(Cc2ccc(Cl)cc2)CCO1 (racemic)	0.0044	inactive	–
CCOc1ccccc1OCC1CN(Cc2ccc([N+](=O)[O-])cc2)CCO1 (stereo unspecified)	0.035	inactive	–
COc1cc(C(=O)NC2CC2)c(Cl)cc1OCC1CN(Cc2ccc(Cl)cc2)CCO1 (stereo unspecified)	0.15	inactive	–

Compound	Ki [1] [µM]	Activity [2]	Ki [3] [µM]
COc1cc(I)ccc1OCC1CN(Cc2ccccc2)CCO1 (stereo unspecified)	0.43	inactive	–
COc1ccccc1OCC1CN(Cc2cccc(Cl)c2)CCO1 (stereo unspecified)	0.65	inactive	–
Oc1cc(Cl)ccc1NCC1CN(Cc2ccc(Cl)cc2)CCO1 (stereo unspecified)	0.0054	inactive	–
COc1cc(Cl)cc(OCC2CN(Cc3ccccc3)CCO2)c1 (stereo unspecified)	–	inactive	–
CCOc1cc(I)ccc1OCC1CN(Cc2ccc(Cl)cc2)CCO1 (stereo unspecified)	0.024	inactive	–
CCOc1ccccc1OCC1CN(Cc2ccc(Cl)cc2)CCO1 (stereo unspecified)	0.013	inactive	–
COc1ccccc1/C=C/C1CN(Cc2ccc(Cl)cc2)CCO1 (stereo unspecified)	0.2	inactive	–
COc1cc(Cl)ccc1OC[C@@H]1CN(Cc2ccc(Cl)cc2)CCO1	0.0028	inactive	–
CCOc1ccc(Cl)cc1OCC1CN(Cc2ccc(Cl)cc2)CCCO1 (stereo unspecified)	0.0093	inactive	–
CCOc1cc(Cl)ccc1OCC1CN(Cc2ccc(Cl)cc2)CCCO1 (stereo unspecified)	0.007	inactive	–
COc1ccccc1OCC1CN(Cc2ccc(Cl)cc2)CCO1 (stereo unspecified)	0.032	inactive	–
COc1ccc(Cl)cc1OCC1CN(Cc2ccccc2)CCO1 (stereo unspecified)	0.07	inactive	–
CCOc1cc(Cl)ccc1OCC1CN(Cc2ccc(Cl)cc2)CCO1 (stereo unspecified)	0.013	inactive	–
COc1ccccc1OCC1CN(Cc2ccc(Cl)c(Cl)c2)CCO1 (stereo unspecified)	0.032	inactive	–
COc1ccc(N)cc1OCC1CN(Cc2ccc(Cl)cc2)CCO1 (stereo unspecified)	0.1	inactive	–
COc1ccc([N+](=O)[O-])cc1OCC1CN(Cc2ccc(Cl)cc2)CCCO1 (stereo unspecified)	0.4	inactive	–
COc1ccc(Cl)cc1NCC1CN(Cc2ccc(Cl)cc2)CCO1 (stereo unspecified)	0.0045	inactive	–
COc1cc(Cl)ccc1OCC1CN(Cc2ccc(Br)cc2)CCCO1 (stereo unspecified)	0.002	inactive	–
CCCc1ccccc1OCC1CN(Cc2ccc(Cl)cc2)CCO1 (stereo unspecified)	0.032	inactive	–
CCOc1ccccc1OCC1CN(Cc2ccc(F)cc2)CCO1 (stereo unspecified)	0.18	inactive	–
